According to ChEMBL document CHEMBL4014327 (J Med Chem, 2017):
Values after ≈ are worked out from the molar mass of the structure shown. Active and inactive are the calls of the source. The calls are words filed in the database; no cut-off is given here.

Legend:
[1] = Apparent permeability in RRCK cells from apical to basolateral side; type: ADME, cell-based, Canis lupus familiaris, MDCKII-LE; conditions: dog, MDCK
In short: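 RRCK cell monolayer permeability assay; apparent permeability reported in cm/s.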

[2] = Lipophilicity, log D of compound; type: physicochemical; conditions: octanol/water
[3] = Half life in rat; type: ADME; conditions: in vivo
[4] = Apparent intrinsic clearance in human liver microsomes; type: ADME, microsome; conditions: read-out: CLH(app)
Rattus norvegicus [5] = assay: Clearance in iv dosed rat; type: ADME, organism-based; conditions: in vivo
[6] = Oral bioavailability in rat; type: ADME, organism-based; conditions: in vivo
[7] = target: T1, Interleukin-1 receptor-associated kinase 4 (Homo sapiens, UniProt Q9NWZ3); assay: Inhibition of IRAK4 in human PBMC assessed as reduction in R848-stimulated TNF alpha production after 3 hrs
T1 sequence (Q9NWZ3 whole entry): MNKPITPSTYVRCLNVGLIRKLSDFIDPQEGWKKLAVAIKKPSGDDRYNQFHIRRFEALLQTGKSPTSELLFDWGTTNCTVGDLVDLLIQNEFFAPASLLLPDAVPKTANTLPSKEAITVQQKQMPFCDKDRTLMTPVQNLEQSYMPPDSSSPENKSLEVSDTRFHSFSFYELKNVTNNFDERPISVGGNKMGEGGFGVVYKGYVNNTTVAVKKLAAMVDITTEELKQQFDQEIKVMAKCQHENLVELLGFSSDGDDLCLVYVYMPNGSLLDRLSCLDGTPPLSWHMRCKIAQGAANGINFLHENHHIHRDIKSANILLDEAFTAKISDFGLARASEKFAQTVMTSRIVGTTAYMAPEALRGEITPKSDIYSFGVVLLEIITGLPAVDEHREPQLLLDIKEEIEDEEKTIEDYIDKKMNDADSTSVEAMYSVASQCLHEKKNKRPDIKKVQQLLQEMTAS

[8] = target: T1, Interleukin-1 receptor-associated kinase 4; assay: Inhibition of N-terminal His6-tagged human full length IRAK4 preincubated for 20 mins followed by biotinylated-AGAGRDKYKTLRQIR substrate addition in presence of ATP measured after 60 mins by DELFIA method
[9] = target: T2, Interleukin-1 receptor-associated kinase 4 (Homo sapiens) (UniProt Q9NWZ3); conditions: 909 uM
T2 sequence (whole entry): T1 sequence (Q9NWZ3 whole entry)

[10] = target: T2, Interleukin-1 receptor-associated kinase 4 (Homo sapiens); conditions: 236 uM
CYP2C8 = CYP2C8 (Homo sapiens, UniProt P10632); assay: Inhibition of CYP2C8 in human liver microsomes at 3 uM; type: ADME
Rattus norvegicus [11] = assay: Antiinflammatory activity in Lewis rat CIA model assessed as reduction in paw swelling at 30 mg/kg, po bid treated on day 11 post immunization for 8 days by plethysmographic method; type: functional, organism-based
In short: (§1)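 Female Lewis rats (about 7−9 weeks old, n = 10 per group) immunized on day 0 with bovine type II collagen in incomplete Freund's adjuvant and boosted on day 7. Oral dosing twice daily as solution or suspension in vehicle (0.5% methylcellulose, 2% Tween 80 in water), vehicle-only controls. Paw volume measured daily by plethysmograph, body weight recorded daily.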

Rattus norvegicus [12] = assay: In vivo receptor occupancy at IRAK4 in spleen of Lewis rat CIA model at 100 mg/kg, po measured at 1 hr postdose; type: functional
In short: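 Lewis female rats (7–9 wk, n = 10/group), immunized with bovine type II collagen/IFA on day 0 and boosted day 7. Oral dosing twice daily in therapeutic mode (started after disease onset), vehicle 0.5% methylcellulose, 2% Tween 80 in water. Spleens sampled 1 h postdose, flash frozen. Kinase occupancy measured by KiNativ profiling with an ATP-competitive probe.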

Rattus norvegicus [13] = assay: In vivo receptor occupancy at IRAK4 in spleen of po dosed Lewis rat CIA model measured at 1 hr postdose; type: functional, organism-based
[14] = target: Voltage-gated inwardly rectifying potassium channel KCNH2 (Homo sapiens, UniProt Q12809); assay: Inhibition of human ERG
[15] = target: T2, Interleukin-1 receptor-associated kinase 4 (Homo sapiens); assay: Inhibition of IRAK4 in human THP1 cell lysate
CYP3A4 = CYP3A4 (Homo sapiens, UniProt P08684); assay: Inhibition of CYP3A4 in human liver microsomes at 3 uM; type: ADME
[16] = Thermodynamic solubility of compound at pH 6.5; type: physicochemical; conditions: buffer, read-out: Therm_solubility
CYP2D6 = CYP2D6 (Homo sapiens, UniProt P10635); assay: Inhibition of CYP2D6 in human liver microsomes at 3 uM; type: ADME
CYP1A2 = CYP1A2 (Homo sapiens, UniProt P05177); assay: Inhibition of CYP1A2 in human liver microsomes at 3 uM; type: ADME
[17] = Fraction unbound in rat plasma; type: ADME, cell-free
In short: (§2)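 Fraction unbound in plasma measured by equilibrium dialysis.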

CYP2C9 = CYP2C9 (Homo sapiens, UniProt P11712); assay: Inhibition of CYP2C9 in human liver microsomes at 3 uM; type: ADME
Rattus norvegicus [18] = assay: Antiinflammatory activity in Lewis rat CIA model assessed as reduction in paw swelling at 100 mg/kg, po bid treated on day 11 post immunization for 8 days by plethysmographic method; type: functional, organism-based; in short: as §1
[19] = Fraction unbound in human plasma; type: ADME, cell-free; in short: as §2

Chain of Voltage-gated inwardly rectifying potassium channel KCNH2 (Q12809 whole entry): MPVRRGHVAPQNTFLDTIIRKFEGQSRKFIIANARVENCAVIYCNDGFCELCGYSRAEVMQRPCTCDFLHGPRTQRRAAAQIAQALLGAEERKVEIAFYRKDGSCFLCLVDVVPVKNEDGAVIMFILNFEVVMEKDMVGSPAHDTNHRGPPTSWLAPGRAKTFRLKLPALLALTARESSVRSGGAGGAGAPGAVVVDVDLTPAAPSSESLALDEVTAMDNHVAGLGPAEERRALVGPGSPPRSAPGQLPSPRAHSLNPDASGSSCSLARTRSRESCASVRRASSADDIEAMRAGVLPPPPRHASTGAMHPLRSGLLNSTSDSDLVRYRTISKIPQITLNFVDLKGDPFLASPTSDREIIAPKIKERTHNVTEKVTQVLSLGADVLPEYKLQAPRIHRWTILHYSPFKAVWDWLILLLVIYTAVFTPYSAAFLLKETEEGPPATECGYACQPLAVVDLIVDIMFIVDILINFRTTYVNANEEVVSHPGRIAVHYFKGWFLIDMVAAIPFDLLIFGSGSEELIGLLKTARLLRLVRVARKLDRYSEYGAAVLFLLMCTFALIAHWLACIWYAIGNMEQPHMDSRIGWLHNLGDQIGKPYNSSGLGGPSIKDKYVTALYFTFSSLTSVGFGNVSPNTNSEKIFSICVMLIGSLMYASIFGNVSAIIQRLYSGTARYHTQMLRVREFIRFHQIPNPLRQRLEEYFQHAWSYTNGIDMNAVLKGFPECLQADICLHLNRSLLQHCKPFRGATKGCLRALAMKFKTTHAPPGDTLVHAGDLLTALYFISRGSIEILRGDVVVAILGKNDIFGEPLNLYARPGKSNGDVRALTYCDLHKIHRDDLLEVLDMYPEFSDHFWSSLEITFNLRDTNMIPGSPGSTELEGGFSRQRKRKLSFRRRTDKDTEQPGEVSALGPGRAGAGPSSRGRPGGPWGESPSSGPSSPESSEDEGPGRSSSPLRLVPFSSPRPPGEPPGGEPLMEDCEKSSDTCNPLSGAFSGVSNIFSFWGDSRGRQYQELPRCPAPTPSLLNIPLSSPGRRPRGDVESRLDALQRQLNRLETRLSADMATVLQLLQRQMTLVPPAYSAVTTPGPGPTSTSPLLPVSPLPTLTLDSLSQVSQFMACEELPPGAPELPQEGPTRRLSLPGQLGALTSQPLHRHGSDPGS
Chain of CYP1A2 (P05177 whole entry): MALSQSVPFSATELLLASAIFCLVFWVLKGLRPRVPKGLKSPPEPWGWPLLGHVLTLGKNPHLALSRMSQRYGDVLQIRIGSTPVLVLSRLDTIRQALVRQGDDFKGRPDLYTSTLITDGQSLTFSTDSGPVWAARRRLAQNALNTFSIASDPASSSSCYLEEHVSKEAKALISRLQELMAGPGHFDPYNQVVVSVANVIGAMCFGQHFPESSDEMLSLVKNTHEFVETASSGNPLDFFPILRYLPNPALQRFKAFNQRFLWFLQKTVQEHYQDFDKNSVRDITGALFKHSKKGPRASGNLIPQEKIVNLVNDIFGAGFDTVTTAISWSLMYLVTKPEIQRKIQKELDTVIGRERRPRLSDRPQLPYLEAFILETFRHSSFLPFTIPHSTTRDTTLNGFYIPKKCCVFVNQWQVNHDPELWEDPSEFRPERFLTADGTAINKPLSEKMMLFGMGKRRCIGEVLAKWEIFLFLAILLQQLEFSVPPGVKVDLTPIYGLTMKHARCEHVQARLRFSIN
Chain of CYP2D6 (P10635 whole entry): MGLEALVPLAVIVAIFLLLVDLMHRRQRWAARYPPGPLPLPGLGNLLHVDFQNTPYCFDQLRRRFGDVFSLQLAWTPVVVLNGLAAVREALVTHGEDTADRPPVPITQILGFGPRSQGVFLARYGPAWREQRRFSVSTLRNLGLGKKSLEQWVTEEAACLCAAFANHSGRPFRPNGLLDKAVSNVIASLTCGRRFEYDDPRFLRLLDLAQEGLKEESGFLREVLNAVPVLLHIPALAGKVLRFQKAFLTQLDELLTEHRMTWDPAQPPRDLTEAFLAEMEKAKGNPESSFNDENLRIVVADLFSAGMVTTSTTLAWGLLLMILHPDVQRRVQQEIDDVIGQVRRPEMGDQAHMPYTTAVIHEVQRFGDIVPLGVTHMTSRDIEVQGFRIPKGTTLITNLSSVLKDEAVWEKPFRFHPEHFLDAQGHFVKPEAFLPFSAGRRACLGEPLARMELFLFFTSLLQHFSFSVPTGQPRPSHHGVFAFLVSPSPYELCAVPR
Chain of CYP3A4 (P08684 whole entry): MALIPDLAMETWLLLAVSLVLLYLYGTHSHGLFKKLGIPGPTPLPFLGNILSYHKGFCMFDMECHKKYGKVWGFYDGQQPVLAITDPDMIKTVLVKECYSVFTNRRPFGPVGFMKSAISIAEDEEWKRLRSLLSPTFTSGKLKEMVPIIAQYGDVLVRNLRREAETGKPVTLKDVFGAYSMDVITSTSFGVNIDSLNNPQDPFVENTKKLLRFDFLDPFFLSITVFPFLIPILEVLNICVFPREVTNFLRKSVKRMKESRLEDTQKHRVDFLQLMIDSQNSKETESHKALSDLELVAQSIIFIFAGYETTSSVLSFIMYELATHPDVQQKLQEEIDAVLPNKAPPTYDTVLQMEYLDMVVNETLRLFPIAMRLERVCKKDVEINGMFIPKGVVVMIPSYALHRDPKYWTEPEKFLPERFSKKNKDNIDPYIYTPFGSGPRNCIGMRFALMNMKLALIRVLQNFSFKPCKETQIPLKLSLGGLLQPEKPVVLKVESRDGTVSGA
Chain of CYP2C8 (P10632 whole entry): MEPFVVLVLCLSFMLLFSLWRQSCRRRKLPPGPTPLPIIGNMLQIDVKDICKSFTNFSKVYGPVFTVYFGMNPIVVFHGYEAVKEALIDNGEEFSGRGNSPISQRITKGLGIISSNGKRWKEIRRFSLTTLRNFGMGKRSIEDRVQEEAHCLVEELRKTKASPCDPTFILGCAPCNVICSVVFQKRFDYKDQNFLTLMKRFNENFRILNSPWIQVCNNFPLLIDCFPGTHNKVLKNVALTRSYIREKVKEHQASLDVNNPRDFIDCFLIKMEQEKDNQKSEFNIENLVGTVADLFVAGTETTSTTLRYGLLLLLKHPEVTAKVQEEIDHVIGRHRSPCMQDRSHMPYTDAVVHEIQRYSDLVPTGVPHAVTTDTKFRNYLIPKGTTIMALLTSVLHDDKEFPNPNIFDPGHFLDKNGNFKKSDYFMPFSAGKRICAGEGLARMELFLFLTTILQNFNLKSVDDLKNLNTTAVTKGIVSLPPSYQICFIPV
Chain of CYP2C9 (P11712 whole entry): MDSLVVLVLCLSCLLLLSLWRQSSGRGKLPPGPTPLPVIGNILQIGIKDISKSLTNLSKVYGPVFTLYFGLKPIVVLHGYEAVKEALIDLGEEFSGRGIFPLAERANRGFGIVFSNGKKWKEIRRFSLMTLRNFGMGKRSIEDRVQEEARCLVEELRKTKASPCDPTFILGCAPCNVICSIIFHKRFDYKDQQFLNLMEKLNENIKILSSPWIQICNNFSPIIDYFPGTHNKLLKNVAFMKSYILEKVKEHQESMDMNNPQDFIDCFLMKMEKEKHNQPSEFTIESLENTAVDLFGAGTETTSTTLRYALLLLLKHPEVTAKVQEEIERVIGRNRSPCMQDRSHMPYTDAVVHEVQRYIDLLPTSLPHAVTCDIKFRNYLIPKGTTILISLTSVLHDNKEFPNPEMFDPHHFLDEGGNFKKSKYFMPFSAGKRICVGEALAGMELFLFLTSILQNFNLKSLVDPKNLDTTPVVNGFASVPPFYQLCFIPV

SMILES	Papp A→B [1] [×10⁻⁶ cm/s]	microsomal CLint [4] [µL/min/mg]	also measured
CC(C)Oc1cc2c(OC[C@H]3CCC(=O)N3)nccc2cc1C(N)=O	10.5	–	–
COc1cc2c(OC[C@@H]3CCC(=O)N3)nccc2cc1C(N)=O	9.9	9	logD [2]: 0.9; half-life [3]: 60 min; clearance (Rattus norvegicus [5]): 35 mL/min/kg; bioavailability [6]: 44%
CCC[C@@H]1CC(=O)N[C@@H]1COc1nccc2cc(C(N)=O)c(OC)cc12	18.9	44	IC50 [7]: 28.4 nM
COc1cc2c(OC[C@H]3NC(=O)[C@@H](C)[C@H]3C)nccc2cc1C(N)=O	15.8	9	–
CC(C)Oc1cc2c(-c3ccc(C#N)cc3)cccc2cc1C(N)=O	–	–	IC50 [8]: 71.9 nM
CC(C)Oc1cc2c(O[C@@H]3CCCNC3)ccnc2cc1C(N)=O	2.8	–	logD [2]: 0.4; IC50 [8]: 146 nM
CC(C)Oc1ccccc1C(N)=O	–	–	inhibition [9]: > 50%; inhibition [10]: > 10%; IC50 [8]: 55000 nM
CC[C@H]1[C@@H](COc2nccc3cc(C(N)=O)c(OC)cc23)NC(=O)[C@@H]1F	14.2	15	–
CC(C)Oc1cc2ccccc2cc1C(N)=O	–	–	IC50 [8]: 2090 nM
COc1cc2c(OC[C@H]3NC(=O)C[C@H]3C)nccc2cc1C(N)=O	10.5	< 9	–
COc1cc2c(OC[C@H]3NC(=O)[C@H](C)[C@H]3C)nccc2cc1C(N)=O	13.9	32	–
CC(C)Oc1cc2c(O[C@@H]3CCCNC3)nccc2cc1C(N)=O	11.4	11	logD [2]: 0.7; IC50 [7]: 1550 nM; IC50 [8]: 121 nM
COc1cc2c(OC[C@H]3NC(=O)[C@@H]4[C@@H](C)[C@@H]43)nccc2cc1C(N)=O	13.5	< 8	–
COc1cc2c(OC[C@@H]3CCC(=O)N3)cccc2cc1C(N)=O	14.2	13	logD [2]: 1.5
CCOc1cc2c(OC[C@@H]3CCC(=O)N3)nccc2cc1C(N)=O	10.6	9	–
CC(C)Oc1cc2c(OC[C@@H]3CCC(=O)N3)nccc2cc1C(N)=O	10.7	10	inhibition at 3 µM (CYP2C8): < 10%; Activity (Rattus norvegicus [11]): Active; Occ (Rattus norvegicus [12]): 80%; Occ (Rattus norvegicus [13]): Dose-dependent effect; half-life [3]: 72 min; IC50 [14]: > 30 µM; inhibition [15]: Active; inhibition at 3 µM (CYP3A4): < 10%; solubility thermodynamic [16]: 78 µM (≈ 26.8 µg/mL); inhibition at 3 µM (CYP2D6): < 10%; clearance (Rattus norvegicus [5]): 23 mL/min/kg; bioavailability [6]: 57%; inhibition at 3 µM (CYP1A2): < 10%; fraction unbound [17]: 0.21; inhibition at 3 µM (CYP2C9): 13.6%; Activity (Rattus norvegicus [18]): Active; fraction unbound [19]: 0.29
COc1cc2c(OC[C@H]3NC(=O)[C@@H]4C[C@H]34)nccc2cc1C(N)=O	11.7	< 8	–
CC[C@@H]1CC(=O)N[C@@H]1COc1nccc2cc(C(N)=O)c(OC)cc12	17.9	14	–
COC[C@@H]1CC(=O)N[C@@H]1COc1nccc2cc(C(N)=O)c(OC)cc12	12.5	< 8	IC50 [7]: 373 nM
COc1cc2c(OC[C@H]3NC(=O)[C@@]4(F)[C@@H]3[C@@H]4C)nccc2cc1C(N)=O	16.3	< 8	–
COc1cc2c(OC[C@H]3NC(=O)[C@H](F)[C@H]3C)nccc2cc1C(N)=O	10.4	12	–
COc1cc2c(OC[C@@H]3CCC(=O)N3)ccnc2cc1C(N)=O	5.8	< 8	–
COc1cc2c(OC[C@H]3NC(=O)[C@@H](F)[C@H]3C)nccc2cc1C(N)=O	9.9	< 9	–
